Source: ChEMBL document CHEMBL2057104, “Identification of myricetin and scutellarein as novel chemical inhibitors of the SARS coronavirus helicase, nsP13” (Bioorg Med Chem Lett, 2012)
Activity calls are given as the source filed them. The rule behind the calls is not given here.

Legend:
[1] = system: Severe acute respiratory syndrome-related coronavirus; test: Inhibition of SARS coronavirus nsP13 ATP hydrolysis activity expressed in Escherichia coli Rosetta assessed as inhibition of inorganic phosphate release at 10 uM by AM/MG-based colometric analysis in the presence of M13 ssDNA
[2] = system: Hepacivirus hominis; test: Inhibition of HCV NS3 helicase overexpressed in Escherichia coli BL21(DE3) assessed as inhibition of DNA unwinding activity at 10 uM by FRET assay
[3] = system: Hepacivirus hominis; test: Inhibition of HCV NS3 helicase ATP hydrolysis activity overexpressed in Escherichia coli BL21(DE3) assessed as inhibition of inorganic phosphate release by AM/MG-based colometric analysis in the presence of M13 ssDNA
[4] = system: Severe acute respiratory syndrome-related coronavirus; test: Inhibition of SARS coronavirus nsP13 helicase activity expressed in Escherichia coli Rosetta assessed inhibition of DNA unwinding activity at 10 uM by FRET assay
How it was run: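 FRET dsDNA-unwinding assay using fluorescein/TAMRA-labelled duplex. When nsP13 unwinds the duplex, fluorescein emission is unquenched. Compound was added to the unwinding reaction at 10 µM, and fluorescence was read at 535 nm.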

[5] = system: MCF-10A; test: Cytotoxicity in human MCF10A cells at 2 uM measured every 24 hrs for 3 days by hemocytometry; format: cell-based; settings: 72 h
How it was run: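 MCF10A breast epithelial cells grown at 37°C in 5% CO2 and seeded at 2.0 × 10^5 per well. They were exposed to compound at 2 µM and harvested every 24 h for 3 days. Viable cells were counted by hemacytometer. Results are mean ± standard deviation, n = 6, compared by Student t-test.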

[6] = Inhibition of SARS coronavirus nsP13 ATP hydrolysis activity expressed in Escherichia coli Rosetta assessed as inhibition of inorganic phosphate release by AM/MG-based colometric analysis in the presence of M13 ssDNA; set-up: species or system Severe acute respiratory syndrome-related coronavirus
How it was run: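 ATP hydrolysis was measured colorimetrically as phosphate complex formation with ammonium molybdate/malachite green. Reactions ran with a range of compound concentrations. IC50 was derived from the concentration series.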

SMILES	inhibition [1] [%]	inhibition [2]	inhibition [3]	inhibition [4]	Activity [5]	IC50 [6] [nM]
CC1(C)CC[C@]2(C)CC=C3[C@]4(C)CC[C@H]5C(C)(C)[C@@H](O)CC[C@]5(C)[C@H]4CC[C@@]3(C)[C@@H]2C1	20	inactive	inactive	inactive		
CC1(C)CC[C@]2(C(=O)O)CC=C3[C@]4(C)CC[C@H]5C(C)(C)[C@@H](O)CC[C@]5(C)[C@H]4CC[C@@]3(C)[C@@H]2C1		inactive	inactive	inactive		
CC[C@H](/C=C/[C@@H](C)[C@H]1CC[C@H]2[C@@H]3CC=C4C[C@@H](O)CC[C@]4(C)[C@H]3CC[C@]12C)C(C)C		inactive	inactive	inactive		
COc1c2c(cc3oc(C)cc(=O)c13)OC(C(C)(C)O[C@H]1O[C@@H](CO)[C@H](O)[C@@H](O)[C@@H]1O)C2 (some centres not stated)		inactive	inactive	inactive		
C[C@H]1O[C@@H](Oc2c(-c3cc(O)c(O)c(O)c3)oc3cc(O)cc(O)c3c2=O)[C@@H](O)[C@@H](O)[C@@H]1O	20	inactive	inactive	inactive		
C=C1CC[C@@H]2[C@](C)(CCC[C@]2(C)C(=O)O)[C@H]1CCc1ccoc1		inactive	inactive	inactive		
C=C(C)C(C)(C)CC[C@@H](C)[C@H]1CC[C@@]2(C)[C@@H]3CC[C@H]4C(C)(C)C(=O)CC[C@]4(C)C3=CC[C@]12C		inactive	inactive	inactive		
CC[C@H](CC[C@@H](C)[C@H]1CC[C@H]2[C@@H]3CC=C4C[C@@H](O)CC[C@]4(C)[C@H]3CC[C@]12C)C(C)C		inactive	inactive	inactive		
O=C(O)c1cc(O)c(O)c(O)c1		inactive	inactive	inactive		
C[C@H]1C(=O)CC[C@@H]2[C@]1(C)CC[C@H]1[C@@]2(C)CC[C@@]2(C)[C@@H]3CC(C)(C)CC[C@]3(C)CC[C@]12C		inactive	inactive	inactive		
O=C(O[C@H]1[C@@H]2C=CO[C@@H](O[C@@H]3O[C@H](CO)[C@@H](O)[C@H](O)[C@H]3O)[C@@H]2[C@@]2(CO)O[C@@H]12)c1ccc(O)c(O)c1		inactive	inactive	inactive		
O=c1c(O)c(-c2cc(O)c(O)c(O)c2)oc2cc(O)cc(O)c12 [MYRICETIN]	> 90	inactive	inactive	inactive	Non-toxic	
O=c1cc(-c2ccc(O)c(-c3c(O)cc(O)c4c(=O)cc(-c5ccc(O)cc5)oc34)c2)oc2cc(O)cc(O)c12	20	inactive	inactive	inactive		
O=C(/C=C/c1ccccc1)NCCCCNC(=O)c1ccccc1		inactive	inactive	inactive		
Cc1cc(=O)c2c(O)c3c(cc2o1)OC(C)(C)[C@@H](O[C@H]1O[C@@H](CO)[C@H](O)[C@@H](O)[C@@H]1O)C3		inactive	inactive	inactive		
COc1c2c(cc3oc(CO[C@@H]4O[C@H](CO)[C@@H](O)[C@H](O)[C@H]4O)cc(=O)c13)O[C@H](C(C)(C)O)C2		inactive	inactive	inactive		
COc1cc(/C=C/C(=O)CC(=O)/C=C/c2ccc(O)c(OC)c2)ccc1O		inactive	inactive	inactive		
O=c1cc(-c2ccc(O)cc2)oc2cc(O)c(O)c(O)c12 [SCUTELLAREIN]	> 90	inactive	inactive	inactive	Non-toxic	860
CC[C@H](CC[C@@H](C)[C@H]1CC[C@H]2[C@@H]3CC=C4C[C@@H](O[C@@H]5O[C@H](CO)[C@@H](O)[C@H](O)[C@H]5O)CC[C@]4(C)[C@H]3CC[C@]12C)C(C)C		inactive	inactive	inactive		
CC(C)=CCc1c(O)c(CC=C(C)C)c2oc3c(O)cccc3c(=O)c2c1O		inactive	inactive	inactive		
COc1ccc(/C=C/C(=O)O[C@H]2[C@@H]3C=CO[C@@H](O[C@@H]4O[C@H](CO)[C@@H](O)[C@H](O)[C@H]4O)[C@@H]3[C@@]3(CO)O[C@@H]23)cc1O		inactive	inactive	inactive		
O=c1c(-c2ccc(O[C@@H]3O[C@H](CO)[C@@H](O)[C@H](O)[C@H]3O)cc2)coc2cc(O)cc(O)c12		inactive	inactive	inactive		
COc1ccc(-c2cc(=O)c3c(O)cc(O[C@H]4O[C@@H](CO)[C@H](O)[C@@H](O)[C@@H]4O)cc3o2)cc1O		inactive	inactive	inactive		
O=c1c(O[C@@H]2O[C@H](CO)[C@H](O)[C@H](O)[C@H]2O)c(-c2ccc(O)c(O)c2)oc2cc(O)cc(O)c12		inactive	inactive	inactive		
COc1ccc([C@@H]2CC(=O)c3c(O)cc(O)cc3O2)cc1O[C@@H]1O[C@H](CO[C@@H]2O[C@@H](C)[C@H](O)[C@@H](O)[C@H]2O)[C@@H](O)[C@H](O)[C@H]1O		inactive	inactive	inactive		
Cc1cc(=O)c2c(O)c3c(cc2o1)OC(C)(C)[C@@H](O)C3		inactive	inactive	inactive		
O=c1c(O[C@@H]2O[C@H](CO)[C@@H](O)[C@H](O)[C@H]2O)c(-c2ccc(O)c(O)c2)oc2cc(O)cc(O)c12		inactive	inactive	inactive		
COc1ccc(-c2oc3c(CC=C(C)C)c(O)cc(O)c3c(=O)c2O)cc1		inactive	inactive	inactive		
